Compound activity: PubChem BioAssay, several laboratories
HCV core dimer: inhibitors of HCV core protein dimerization, primary screen, biochemical, TR-FRET, high-throughput; TR-FRET GST/Flag-core106 dimerization, 1536-well; inhibition, % at 5 µM; 0.33% of 300,000 active; AID 1899, 2009;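 active = inhibition above the mean of all tested compounds plus 3 SD, set per screening campaign, cut at about 45% in these data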
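System: GST/Flag-tagged HCV core106 proteins. Incubation: compound-protein-antibody incubation 4 h at 22.5 °C. Technique: HTRF with 340 nm excitation, 617/671 nm emission. Medium: KF-containing HEPES buffer, pH 7.45, DTT, CHAPS, BSA. Read-out: inhibition (%) from 671 over 617 nm ratio. Also added: Eu(K)-anti-GST 90 ng/mL plus XL665-anti-Flag 1 µg/mL.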
FID counter: compounds displacing fluorescent DNA intercalator, primary screen, artefact control for HCV NS3 helicase inhibitor project, biochemical, FID fluorescence; DNA fluorescent intercalator displacement; 0.17% of 290,000 active; inhibition, % at 7.9 µM; AID 1845, 2009; in the data active = inhibition above about 37%;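 also: 0% = vehicle and 100% = reference compound; higher means more ethidium bromide displaced from hairpin DNA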
eIF4H FP inh: human eIF4H binding inhibitors, primary screen, translation initiation inhibitor project, biochemical, uHTS, fluorescence polarization | Eukaryotic translation initiation factor 4H (Homo sapiens), Q15056 | eIF4H fluorescence polarization binding assay | inhibition, % at 35 µM | 0.94% of 290,000 active | AID 2012, 2009;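 also: calls also rest on retests at 20 µM and on dose response follow-up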
PABP polyA inh: PABP poly(A) RNA binding inhibitors, primary screen, biochemical, fluorescence polarization, uHTS. Polyadenylate-binding protein 1 (Homo sapiens), P11940. 1% of 290,000 active. inhibition, % at 35 µM;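 also: calls also rest on retests at 20 µM and on dose response follow-up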
Target sequence (P11940 whole entry, looked up): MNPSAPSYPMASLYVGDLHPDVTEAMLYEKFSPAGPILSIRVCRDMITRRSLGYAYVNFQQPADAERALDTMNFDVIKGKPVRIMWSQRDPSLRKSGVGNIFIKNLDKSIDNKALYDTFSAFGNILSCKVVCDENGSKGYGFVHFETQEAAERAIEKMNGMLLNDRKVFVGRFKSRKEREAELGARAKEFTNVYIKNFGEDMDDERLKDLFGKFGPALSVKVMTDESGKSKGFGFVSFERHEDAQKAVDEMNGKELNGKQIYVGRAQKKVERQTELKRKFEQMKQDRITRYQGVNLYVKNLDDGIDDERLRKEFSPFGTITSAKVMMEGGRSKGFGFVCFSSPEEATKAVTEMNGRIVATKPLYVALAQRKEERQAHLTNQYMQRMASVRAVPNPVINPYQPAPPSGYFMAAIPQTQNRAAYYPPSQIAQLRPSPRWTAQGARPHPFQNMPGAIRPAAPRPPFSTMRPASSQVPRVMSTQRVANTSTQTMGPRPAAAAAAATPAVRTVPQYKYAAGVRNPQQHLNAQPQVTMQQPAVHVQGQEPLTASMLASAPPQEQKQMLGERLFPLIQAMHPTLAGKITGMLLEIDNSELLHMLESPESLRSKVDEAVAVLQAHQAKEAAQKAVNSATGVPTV
MLLE-PAM2 inh: inhibitors of PABP1 MLLE–PAM2 peptide binding, primary screen, biochemical, fluorescence polarization, FITC-PAM2, GST-MLLE | inhibition, % at 20 µM | 0.36% of 360,000 active; in the data active = inhibition above about 35%, passing the limit was not always enough;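 also: plate controls were DMSO wells with GST-MLLE for no effect and wells lacking GST-MLLE protein for full effect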
HCV NS3 hel inh: inhibitors of HCV NS3 helicase, primary screen, biochemical, Cy5 molecular beacon fluorescence; inhibition, % at 10.9 µM; 0.56% of 290,000 active; Hepatitis C virus NS3 helicase; NS3 helicase DNA unwinding;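 active = inhibition above the mean of all tested compounds plus 3 SD, set per campaign, cut at about 35% in these data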;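 also: 0% = DMSO wells and 100% = thioflavine S control wells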
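Assay system: hepatitis C virus NS3 helicase domain fragment enzyme. Also added: annealed dual-labelled DNA beacon duplex, ATP-started. Timing: 1 h reaction at 25 °C, ATP-initiated. Technique: Cy5 fluorescence at 0 and 60 min, beacon hairpin quenching. Evaluation: % inhibition of unwinding. Replication: one well per compound.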
* marks the source's active call; other numbers are inactive results; i = inactive; ? = inconclusive; nt = not tested or not shown; + = active, no number. The list is not random: actives were taken first. Their share in the collection is about 2%. Unless noted, no rule for the calls is given here.

SMILES	HCV core dimer	FID counter	eIF4H FP inh	PABP polyA inh	MLLE-PAM2 inh	HCV NS3 hel inh
CCN(CC)C(=O)CSc1ncnc2c(-c3cccs3)nsc12	47*	-4	14	12	-33	4
CCCCC1=CC2=CC(=O)C(C)(OC(=O)CC)C(=O)C2=CN1c1ccccc1 (stereo unspecified)	18	nt	83	45*	3	nt
CCOC(=O)c1nc2sc3c(c2c(=O)[nH]1)CCCC3	5	2	?	5.5*	-6	2
CCN(CC(=O)Nc1c(F)cccc1F)C(=O)C1CC(=O)N(c2ccccc2OC)C1 (stereo unspecified)	5	-12	10	62*	-3	14
S=c1[nH]nc(COc2ccccc2)n1/N=C/C=C/c1ccco1	3	-10	81*	68*	-54	20
C=CCn1c(SCC(=O)NCC2CCCO2)nc2scc(-c3ccccc3)c2c1=O (stereo unspecified)	-1	-32	-14	-4	0	-1
N#C/C(=C/c1ccc(F)cc1)c1nnc(NC(=O)c2ccccc2)s1	-2	4	88*	57*	-19	-15
CCN(CC)C(=O)Cn1cc([N+](=O)[O-])cc1[N+](=O)[O-]	nt	nt	nt	nt	4	nt
Cc1nn(C)c(C)c1N1C(=O)c2cccc3c(N)ccc(c23)C1=O	-6	-12	129	118*	i	-3
COc1ccccc1-c1nn2c(-c3ccco3)nnc2s1	14	-20	59*	18	3	8
COC(=O)[C@H](CC(C)C)NC(=O)CC[C@H]1O[C@@H](n2ccc(=O)[nH]c2=O)[C@H](O)[C@@H]1O	nt	nt	nt	nt	5	nt
CCSCc1nnc(SCC(=O)Nc2nc3ccccc3s2)n1C	2	-1	3.0*	60*	-113	-9
O=C1CC(=O)OC(c2ccc([N+](=O)[O-])cc2)O1	nt	nt	nt	nt	19	nt
COc1ccccc1Cn1c(-c2ccco2)nc2nc3ccccc3nc21	8	-14	nt	nt	-33	10
Cc1cccc(/C=C/C(=O)c2ccc(NC3=NCCCS3)cc2)c1	1	5	-18	0	-23	-54
COc1ccc(CC(=O)Nc2ccc(-c3nnc(-c4ccccc4)o3)cc2)cc1OC	83*	-3	-48	-66	-20	5
Cc1c(C#N)c(NC(=O)CCl)n(Cc2cccs2)c1C	6	-1	74*	+	6	7
O=c1c(-c2c(O)cc(O)c3c(=O)cc(-c4ccc(O)cc4)oc23)c(-c2ccc(O)cc2)oc2cc(O)cc(O)c12	24	nt	95*	65*	-14	nt
COCCCN(C(=O)c1cc2c(s1)CCC2)c1c(N)n(Cc2ccccc2)c(=O)[nH]c1=O	35	-22	80	1	-20	5
O=C1NC(=O)/C(=C/c2ccccc2Cl)N1	-1	-2	-3	13	-125	0
O=C(NNC(=O)c1cccnc1)Nc1ccc([N+](=O)[O-])cc1	-6	-1	-3	48	4	-5
CCC(=O)Oc1ccc(NC(=O)c2ccc(S(=O)(=O)N3CCCC3)cc2)cc1	nt	nt	nt	nt	8	nt
COc1ccc(N(CC(=O)NCCSCc2ccco2)S(=O)(=O)c2ccccc2)cc1	-1	-30	-7	-2	7	22
CCOC(=O)c1ccc2ncc(C(=O)OCC)c(Nc3ccc(N4CCOCC4)cc3)c2c1	7	-2	-4	8	-3	-5
O=C(NNC(=O)C1CC1)c1ccc(F)cc1F	nt	nt	nt	nt	13	nt
SMILES	HCV core dimer	FID counter	eIF4H FP inh	PABP polyA inh	MLLE-PAM2 inh	HCV NS3 hel inh
Cc1ccc(C2CC(=O)Oc3cc(O)ccc32)cc1 (stereo unspecified)	-10	-2	50*	4.5*	7	0
CCc1nnc(NS(=O)(=O)c2ccc(NC(=O)c3ccc([N+](=O)[O-])s3)cc2)s1	nt	nt	nt	nt	12	nt
Cc1cccc(-n2cnc3c(c2=O)c2nc4ccccc4nc2n3Cc2ccco2)c1	60*	nt	54	30	2	nt
CCOCCc1nn2c(=O)cc(CSCC(=O)Nc3ccccc3)nc2s1	-2	-19	nt	nt	11	19
O=C1c2cccc3cc([N+](=O)[O-])cc(c23)C(=O)N1/N=C/c1ccc(O)cc1O	27	8	91*	72*	2	5
Cc1[nH]n(-c2ncc(-c3ccc(Cl)cc3)s2)c(=O)c1C(c1ccc(Cl)cc1)C(C#N)C#N (stereo unspecified)	-8	-6	86	5.9*	5	28
Cc1ccc(Nc2nnc(SCC(=O)NCCN3C(=O)CSC3=O)s2)cc1C	11	-26	-3	121*	-83	13
O=C(Nc1cccc(S(=O)(=O)NC2=NCCCCC2)c1)c1cc(-c2ccco2)nc2ccccc12	69*	-33	74	30	-22	10
O=C(O)CN1C(=O)/C(=C/C=C/c2ccccc2)SC1=S	3	-22	7	-5	17	22
CC(=O)COC(=O)C1CCN(S(=O)(=O)c2cc([N+](=O)[O-])ccc2Cl)CC1	6	-2	36	9	-13	5
O=C(Oc1ccc(-n2cnnn2)cc1)c1ccccc1	6	2	71*	-11	-6	10
O=C(NNc1nc2ccccc2s1)Nc1ccc(F)cc1	2	2	4	0	-3	-7
COc1cc(/C=C/C(=O)Nc2nnc(CC(C)(C)C)s2)cc(OC)c1OC	-9	-10	-4	10	44*	-2
COc1ccc(C(=S)N2CCCCCC2)cc1	8	-2	5	-3	16	5
CC(C)Cc1nnc(NC(=O)Cc2cccs2)s1	67*	-12	74*	55*	-58	31
CN(CC(=O)NC(=O)NCc1ccco1)Cc1nc2ccccc2c(=O)[nH]1	20	-6	69*	41*	8	9
Cc1cc2c(N)cccc2nn1	-4	-9	96*	88*	14	30
Cc1c(OCC(=O)NC2CC(C)(C)NC(C)(C)C2)ccc2c1oc(=O)c1ccccc12	4	32	-4	13	-7	-53
